Experimental data: PubChem BioAssay
Unmarked numbers belong to inactive results. Inconclusive results are not listed. The source made the active and inactive calls.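 How the source made its calls, unless noted: active means RAM network inhibition above 8.4% in each of two replicates, 3 SD over the compound average; inconclusive means above 8.4% inhibition in only one replicate; inactive means 8.4% inhibition or less in each replicate.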

What was measured:
[1] = S. cerevisiae growth inhibition in permissive medium (OD615), pilot counter-assay for S. cerevisiae lifespan shortening project, permissive growth control (AID 705;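 active means growth inhibition above 25% in both replicates, a cutoff set 3 SD above the mean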); conditions: OD615, 24 h, at 10 µM, stronger effect = higher value
Procedure, shortened: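 Timing: 24 h exposure, 30 °C / Material: Saccharomyces cerevisiae strain carrying genetically modified DeaD replicative-lifespan system / Signal: OD at 615 nm / Compound: 10 µM single dose, 0.25% DMSO / Medium: SC raffinose/galactose permissive medium / Evaluation: reduction in yeast growth (OD615)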

[2] = S. cerevisiae growth inhibition in restrictive medium, OD615, pilot screen, restrictive growth control, yeast lifespan reduction project (AID 706;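 active means growth inhibition above a set limit, 3 SD over mean compound inhibition, in both replicates, cut at about 43% in these data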;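 further: modified DeaD lifespan yeast strain shifted to restrictive glucose medium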); conditions: OD615, 48 h, at 10 µM, stronger effect = higher value
Procedure, shortened: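 System: Engineered S. cerevisiae DeaD strain | Detection: OD615 | Buffer or medium: CSMM-D glucose medium | Doses: 10 µM compound, 0.25% DMSO | Timing: 4 h pre-growth plus 48 h compound exposure, 30 °C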

[3] = doxorubicin toxicity protection in MRP-1 cells – H69AR cells, CellTiter-Glo, duplicate, MRP-1 activator project, pilot screen (AID 807;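 active means viability increase at or above a cutoff of the median across tested compounds plus 3 SD, cut at about 8.5% in these data, passing the limit was not always enough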;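 further: compound pretreatment 18-22 h then 72 h combined with doxorubicin; 0% = doxorubicin alone and 100% = vehicle without doxorubicin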); conditions: H69AR viability with doxorubicin, CellTiter-Glo luminescence; at 10 µM; stronger effect = higher value
[4] = viability of HCT116 without oncogenic beta-catenin – human colon tumor cells, pilot screen (AID 823;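 active means cell viability at or below a set limit in both duplicate runs, the limit being the all-compound median minus 4 SD, cut at about 23% in these data, passing the limit was not always enough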;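 further: 0% = wells killed by 20 µM Hyamine and 100% = untreated DMSO cell wells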); conditions: HCT116 beta-catenin knockout viability, CellTiter-Glo, 60 h; at 10 µM; stronger effect = lower value
[5] = viability of PTEN-null HCT116 cells – cell-based, HCT116 clonal line, CellTiter-Glo, pilot screen (AID 824;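 active means viability at or below 27.92% in each of two runs, the all-compound median minus 4 SD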;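 further: 0% = 20 µM Hyamine control and 100% = vehicle cell control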); conditions: HCT116 PTEN-deleted viability, 60 h, at 10 µM, stronger effect = lower value
[6] = RAM pathway blockade in budding yeast – dse1pr::URA3 reporter, 5-FOA selection, pilot screen (AID 869;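 active means inhibition over a set limit, the all-compound mean plus 3 SD, in both replicate runs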;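 further: 0% = DMSO wells with no growth and 100% = 10 µM 1-NA-PP1 with full growth; RAM network block rescues cells from 5-FOA so hits raise OD615 growth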); conditions: S. cerevisiae dse1pr::URA3 5-FOA growth, OD615, 2 d; at 10 µM; stronger effect = higher value; strain carries analog-sensitive mutant Cbk1 kinase
[7] = RAM signaling pathway blockade in yeast – S. cerevisiae, Pdr1DBD-CYC8 efflux-inhibited sensitized strain, primary screen (AID 1298);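 further: 0% = DMSO untreated cells without growth and 100% = 10 µM 1-NA-PP1 full growth; higher means more yeast growth rescued from 5-FOA killing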; conditions: S. cerevisiae cbk1-as DSE1-URA3 strain, 5-FOA growth OD615, 2 d; at 50 µM; stronger effect = higher value

| Structure (SMILES) | growth inhibition [1] [%] | growth inhibition [2] | viability increase [3] [%] | viability [4] | viability [5] | inhibition [6] [%] | RAM network inhibition [7] [%] |
| --- | --- | --- | --- | --- | --- | --- | --- |
| CCOc1ccc(C2CC(c3ccc(OC)c(OC)c3)n3nc(N)nc3N2)cc1 (configuration not stated) | 2.68 | 5.4% | 0.31 | 101% | 92.7% | 2.06 | 5.15 |
| COc1ccc2cc3c(N)nn(C(=O)Cc4ccccc4OC)c3nc2c1 | 10.1 | 17.7% | -8.54 | 2.78% (active) | 5.52% (active) | 0.65 | 2.84 |
| CC(=O)Nc1nc2n(n1)C(c1ccccc1)C=C(c1ccccc1)N2 (configuration not stated) | -7.58 | 4.18% | -2.94 | 99.9% | 106% | 1.06 | 1.19 |
| CC(C)N(CCc1ccncc1)C(=O)Nc1ccc(F)cc1 | 0.1 | -7.37% | -2.27 | 102% | 96.8% | 1.21 | 5.33 |
| COc1ccc(C)cc1NC(=O)Cn1cnc2sc(C)c(S(=O)(=O)N3CCOCC3)c2c1=O | 4.46 | 4.67% | -1.23 | 102% | 99.3% | 2.75 | 9.74 |
| Cc1cc(C)n(C(=O)CCCC(=O)n2nc(C)cc2C)n1 | -10.5 | -10.9% | -1.19 | 105% | 97.4% | 1.19 | 2.92 |
| COc1ccc(NC(=O)C2CCCN2S(=O)(=O)c2ccc(F)cc2)cc1 (configuration not stated) | -11.8 | -12.7% | -0.14 | 109% | 99.2% | 1.87 | -1.32 |
| Cn1c(SCC(=O)Nc2cccc(F)c2)nnc1-c1cccnc1 | -4.63 | -4.04% | 0.87 | 105% | 104% | 0.035 | 3.15 |
| C=CCSc1nc2c(cnn2-c2ccc(C)c(C)c2)c(=O)[nH]1 | -6.23 | -5.07% | -1.43 | 93.3% | 93.1% | 4.19 | 0.11 |
| COCCCNC(=O)CS(=O)Cc1nc(-c2ccccc2C)oc1C (configuration not stated) | -4.76 | 18% | -1.44 | 97.9% | 102% | 0.445 | 6.27 |
| O=C(Nc1ccccc1C(=O)NC(Cc1c[nH]c2ccccc12)C(=O)O)c1ccco1 (configuration not stated) | -11 | -11.3% | -2.96 | 102% | 97.1% | 0.95 | 2.94 |
| Cc1cccc(N(C)c2cc(C)nc3ncnn23)c1 | 2.75 | 3.99% | -1.19 | 97.3% | 99.6% | 0.99 | 4.73 |
| CNc1nc(-c2ccc(Cl)cc2)cs1 | -5.83 | -22.5% | 0.42 | 92.1% | 87.8% | 0.94 | 0.43 |
| NC(=O)C1(S(=O)(=O)c2ccccc2)CCCCC1 | -0.22 | -4.29% | -1.06 | 97.8% | 96.7% | 1.43 | 4.97 |
| CCOC(=O)c1ccc(S(=O)(=O)N2CCN(CCC#N)CC2)cc1 | -7.13 | 0.63% | 1.42 | 102% | 99.4% | 0.195 | 0.21 |
| O=C(Nc1cccnc1)c1ccccc1F | -7.93 | 4.54% | -0.03 | 103% | 103% | 0.88 | 2.95 |
| COc1ccc(NC(=O)C2CCN(S(=O)(=O)c3cccc4cccnc34)CC2)cc1OC | -4.2 | 0.21% | -1.69 | 107% | 96.6% | 1.41 | 1.04 |
| CCn1cc(S(=O)(=O)CC(=O)Nc2ccc(C)cc2)c2ccccc21 | 0.74 | -4.11% | -0.58 | 92.7% | 93% | 1.61 | 2.02 |

| Structure (SMILES) | growth inhibition [1] [%] | growth inhibition [2] | viability increase [3] [%] | viability [4] | viability [5] | inhibition [6] [%] | RAM network inhibition [7] [%] |
| --- | --- | --- | --- | --- | --- | --- | --- |
| O=C(NCCCN1CCOCC1)NC12CC3CC(CC(C3)C1)C2 | -1.84 | 2.31% | -0.98 | 104% | 105% | 0.625 | 0.01 |
| COc1cccc(C2CC(c3ccc(Cl)cc3)n3nc(N)nc3N2)c1 (configuration not stated) | -3.76 | 1.46% | 0.04 | 100% | 91.1% | 1.63 | 7.39 |
| Cn1c(NC(=O)c2cc(Cl)ccc2Cl)cc(=O)n(C)c1=O | 4.47 | 3.21% | -2.52 | 99.9% | 94.7% | 1.17 | 1.45 |
| O=C(O)CSc1cccc2cccnc12 | 15.6 | 44.6% (active) | -0.24 | 96.5% | 102% | 1.17 | 1.05 |
| COC(=O)c1ccccc1NC(=O)c1cc(C2CC2)on1 | -8.38 | 4.01% | -3.29 | 91.5% | 90.8% | 1.4 | 5.95 |
| CCN1C(=O)CS/C1=N\c1nccs1 | 1.12 | 1.68% | 0.86 | 105% | 105% | 1.64 | -1.23 |
| O=C(Cn1cc2c(n1)CCCCC2)NCc1ccccn1 | -5.75 | -16.1% | -2.27 | 95.6% | 90.8% | 3.27 | 4.15 |
| O=C1CC(c2ccc(S(=O)(=O)NCc3ccncc3)cc2)CN1 (configuration not stated) | -10.3 | -7.88% | -0.07 | 99.7% | 97.2% | 1.73 | 1.15 |
| O=C(Nc1ccc(S(=O)(=O)N2CCOCC2)cc1)c1ccc(Cl)cc1 | -7.83 | -8.68% | -1.99 | 61.1% | 80.2% | 2.31 | 3.83 |
| Cc1nc2ccccc2c2oc(C(=O)NCCCN3CCC(C)CC3)cc12 | 2.51 | 17.8% | -5.7 | 63.6% | 64.7% | 1.96 | 6.26 |
| Cc1cccn2cc(-c3ccc(S(=O)(=O)N4CCOCC4)cc3)nc12 | -12.6 | -19.7% | -1.3 | 83.5% | 91% | 1.75 | 2.29 |
| O=C(Cn1cc2c(n1)CCCCC2)NCc1ccccc1 | -13.4 | 0.525% | -0.82 | 102% | 86.5% | 1.06 | 3.47 |
| COc1ccccc1-c1c(C)nn2c(NCCN3CCCC3)cc(C)nc12 | -3.48 | 0.235% | -1.54 | 87.1% | 92.6% | 0.815 | 2.33 |
| CCOc1cccc(OCCOCCN(C)Cc2ccccc2)c1 | 2.5 | -3.23% | -4.15 | 75.3% | 78.9% | 0.55 | 0.2 |
| COc1ccc(C2C(C(=O)NC(C)C)c3ccccc3C(=O)N2C)cc1OC (configuration not stated) | -12.9 | -13.2% | -0.58 | 105% | 101% | 0.95 | 5.34 |
| COc1ccc(C2C(C#N)=C(N)Oc3n[nH]c(C)c32)cc1Cn1nnc2ccccc21 (configuration not stated) | 2.33 | -0.6% | -5.95 | 75.7% | 77.9% | 1.26 | 7.2 |
| CCOC(=O)c1[nH]c(C)c(C(=O)Nc2ccc(C)c(C)c2)c1C | -12.6 | -10.7% | -4.91 | 64.1% | 45.9% | 1.46 | 1.84 |
| O=C1NCCCC1C(=O)NCCN1C(=O)CCC1=O (configuration not stated) | -14.3 | -7.9% | 0.1 | 96.7% | 96% | 1.04 | 3.29 |
